Several values for one entry are separate records, joined by “and”; a condition that tells them apart may be missing. Identical values can stand only once. Out of some 360,000 compounds screened, about 740 (0.21%) were called active. This is one part of a sample in which actives are shown more often than they occur.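 Rule for the calls: active = mean lysis activity across replicates of at least 80%, whatever share of replicates individually reach that level; inactive = mean lysis activity below 80%.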 Some structures have more than one record in an assay (separate samples or runs), and their calls can disagree.
Test: fungicidal lysis via adenylate kinase leakage – AK release luminescence, single concentration, primary screen (AID 651654)
Conditions: C. neoformans lysis, 4 h, at 15 µM, stronger effect = higher value, normalised: neutral wells 0, clomiphene wells 100
How it was run: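 read-out = cell lysis signal | test system = log-phase Cryptococcus neoformans yeast cells | input = cells at 5 × 10^6 per mL | medium = fresh YPD growth medium | signal = luminescent adenylate kinase detection reagent | timing = 4 h at 37 °C static, read 1 h later | dosing = single dose | controls = Clomiphene as positive lysis control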

Row | SMILES | lysis activity
1 | C[C@@H]1CN([C@@H](C)CO)C(=O)c2cc(NC(=O)CCCN(C)C)ccc2O[C@@H]1CN(C)Cc1ccncc1 | 5.83% (inactive)
2 | Cc1ccc(S(=O)(=O)N(C)C[C@@H]2Oc3ccc(NS(=O)(=O)c4c(C)noc4C)cc3CC(=O)N([C@H](C)CO)C[C@H]2C)cc1 | 1.73% (inactive)
3 | N#C[C@@H]1[C@@H](c2ccc(-c3ccccc3)cc2)[C@@H](CO)N1C(=O)Cc1ccccc1 | 0.072% (inactive)
4 | COc1ccccc1-c1ccc2n(c1=O)C[C@@H]1[C@@H](CO)[C@H](C(=O)NCc3ccccc3Cl)N[C@H]21 | -0.428% (inactive)
5 | C[C@H](CO)N1C[C@H](C)[C@@H](CN(C)C)Oc2cc(C#Cc3ccccc3)ccc2S1(=O)=O | 0.917% (inactive)
6 | C[C@@H]1CN([C@@H](C)CO)C(=O)c2cc(NS(=O)(=O)c3cn(C)cn3)ccc2O[C@@H](C)CCCCO[C@@H]1CN(C)Cc1ccncc1 | -2.55% (inactive)
7 | C[C@H](CO)N1C[C@H](C)[C@@H](CN(C)C(=O)c2cccc(F)c2)Oc2cc(-c3cncnc3)ccc2S1(=O)=O | 4.59% (inactive) and 104% (active) and -0.371% (inactive)
8 | C[C@H]1CN([C@@H](C)CO)C(=O)c2ccccc2-c2ccccc2CO[C@H]1CN(C)S(=O)(=O)c1ccccc1C#N | 1.59% (inactive)
9 | C[C@@H](NC(=O)C[C@@H]1C=C[C@@H](NC(=O)CN2CCOCC2)[C@H](CO)O1)c1ccccc1 | 13.5% (inactive)
10 | C[C@H](CO)N1C[C@H](C)[C@@H](CN(C)Cc2ccccc2C(F)(F)F)OCc2cn(nn2)CCCC1=O | -8.12% (inactive)
11 | CC(=O)N1[C@H](CO)[C@H](c2ccc(-c3ccccc3)cc2)[C@H]1CNC(=O)C1CC1 | 90.2% (active)
12 | Cc1ccc(OCC(=O)NC(C)c2ccccc2)cc1C (stereo unspecified) | 204% (active)
13 | C[C@@H](NC(=O)C[C@H]1CC[C@@H](NC(=O)Cc2ccccn2)[C@@H](CO)O1)c1ccccc1 | 105% (active)
14 | CCCNC(=O)[C@@H]1[C@@H](CO)[C@@H]2Cn3c(cccc3=O)[C@H]1N2C(=O)C1CC1 | 1.83% (inactive)
15 | CC(=O)N1[C@H](CO)[C@@H](c2ccc(-c3ccccc3)cc2)[C@H]1CNC(=O)C1CC1 | 73.3% (inactive)
16 | CC(=O)N1[C@H](CO)[C@@H](c2ccc(-c3ccc(F)cc3)cc2)[C@H]1CNC(=O)C1CC1 | -1.15% (inactive)
17 | COc1ccccc1CNC(=O)C[C@H]1CC[C@@H]2[C@H](COC[C@H](O)CN2Cc2ccccc2)O1 | -1.1% (inactive)
18 | COc1ccc(CN2[C@@H](CO)[C@@H]3c4ccccc4N(C(=O)Nc4ccccc4)C[C@@H]32)cc1 | 0.269% (inactive)
19 | Cc1ccc(S(=O)(=O)Nc2ccc3c(c2)C(=O)N([C@H](C)CO)C[C@@H](C)[C@H](CN(C)C(=O)Nc2ccc(C(F)(F)F)cc2)OCCCC[C@H](C)O3)cc1 | -2.02% (inactive)
20 | Cc1noc(C)c1NC(=O)Nc1ccc2c(c1)C(=O)N([C@@H](C)CO)C[C@@H](C)[C@H](CN(C)C)O2 | -2.64% (inactive)
21 | N#C[C@@H]1[C@@H](c2ccccc2)[C@@H](CO)N1C(=O)Cc1ccccc1 | 116% (active)

Row | SMILES | lysis activity
22 | COc1cccc(S(=O)(=O)N2C[C@@H](O)COC[C@H]3O[C@H](CC(=O)N4CCCCC4)CC[C@@H]32)c1 | 52.9% (inactive)
23 | Cc1ccc(S(=O)(=O)Nc2cccc3c2O[C@@H](CN(C)CC2CCCCC2)[C@H](C)CN([C@@H](C)CO)C3=O)cc1 | -1.1% (inactive)
24 | Cc1ccccc1CN(C)C[C@H]1OCc2cn(nn2)CCCC(=O)N([C@@H](C)CO)C[C@H]1C | 96.6% (active)
25 | COc1cccc(-c2ccc3n(c2=O)C[C@@H]2[C@@H](CO)[C@H](C(=O)NCC4CC4)N(C(=O)NC(C)C)[C@H]32)c1 | -2.16% (inactive)
26 | C[C@@H]1CN([C@H](C)CO)C(=O)Cc2cc(NC(=O)Nc3cccc4ccccc34)ccc2O[C@@H]1CN(C)Cc1ccc(C(=O)O)cc1 | 105% (active)
27 | CCCNC(=O)C[C@H]1C[C@@H]2c3cc(NC(=O)C4CCOCC4)ccc3O[C@@H]2[C@H](CO)O1 | 1.8% (inactive)
28 | CO[C@@H]1CN(C)C(=O)c2ccc(NC(=O)C3CCC3)cc2OC[C@H](C)NC[C@H]1C | 1.85% (inactive)
29 | CO[C@@H]1CN(C)C(=O)c2cc(NC(=O)C3CC3)ccc2OC[C@@H](C)N(C(=O)c2ccccc2F)C[C@@H]1C | 44% (inactive)
30 | CCC(=O)N1[C@@H]2c3ccc(-c4cccnc4)c(=O)n3C[C@H]1[C@H](CO)[C@H]2C(=O)N1CCc2ccccc2C1 | -6.94% (inactive)
31 | COCC(=O)Nc1ccc2c(c1)[C@H]1C[C@H](CC(=O)OC)O[C@@H](CO)[C@H]1O2 | -5.98% (inactive)
32 | Cc1noc(C)c1NC(=O)Nc1ccc2c(c1)C(=O)N([C@@H](C)CO)C[C@H](C)[C@H](CN(C)CC1CCCCC1)O2 | 80.5% (active)
33 | CC(C)NC(=O)N[C@H]1CC[C@H](CC(=O)NC2Cc3ccccc3C2)O[C@H]1CO | -0.817% (inactive)
34 | C[C@H](CO)N1C[C@H](C)[C@@H](CN(C)CC2CCOCC2)Oc2ncc(C#Cc3ccc(F)cc3)cc2C1=O | 1.59% (active)
35 | CCC(=O)N(C)C[C@@H]1Oc2cc(C#C[C@H](C)O)ccc2S(=O)(=O)N([C@H](C)CO)C[C@@H]1C | -0.573% (inactive)
36 | O=C(NC[C@@H]1[C@@H](c2ccccc2)[C@H](CO)N1C(=O)C1CCC1)NC1CCCC1 | 94.8% (active)
37 | C[C@H](CO)N1C[C@H](C)[C@H](CN(C)S(C)(=O)=O)Oc2ccc(NC(=O)Nc3ccc(F)cc3)cc2C1=O | 0.358% (inactive)
38 | C[C@H](NC(=O)C[C@@H]1C=C[C@H](NC(=O)CN2CCOCC2)[C@H](CO)O1)c1ccccc1 | 131% (active)
39 | CCCNC(=O)N1C[C@H](C)[C@@H](OC)CN(C)C(=O)c2ccc(NS(C)(=O)=O)cc2OC[C@@H]1C | 0.827% (inactive)
40 | C[C@@H]1CCCCO[C@@H](CN(C)S(C)(=O)=O)[C@H](C)CN([C@@H](C)CO)C(=O)c2cc(NS(=O)(=O)c3cccs3)ccc2O1 | 0.965% (inactive)
41 | C[C@H](CO)N1C[C@H](C)[C@H](CN(C)C)Oc2ncc(C#Cc3ccc(F)cc3)cc2C1=O | 5.93% (inactive) and 8.34% (inactive)
42 | CCNC(=O)C[C@@H]1CC[C@H]2[C@@H](COc3ccc(NC(=O)c4ccccc4Cl)cc3C(=O)N2C)O1 | 13.7% (inactive)

Row | SMILES | lysis activity
43 | CCC(=O)N1[C@@H]2CN(C(=O)Nc3ccc(Cl)cc3)c3ccccc3[C@@H]2[C@@H]1CO | -1.93% (inactive)
44 | C[C@@H]1CN([C@H](C)CO)S(=O)(=O)c2ccc(-c3cncnc3)cc2O[C@@H]1CN(C)Cc1ccccn1 | -14.8% (inactive)
45 | C[C@@H]1CN([C@@H](C)CO)C(=O)c2cccc(NC(=O)C3CC3)c2O[C@@H]1CN(C)C | 80.7% (active)
46 | CNC[C@H]1Oc2ccc(NS(=O)(=O)c3ccc(F)cc3)cc2C(=O)N([C@@H](C)CO)C[C@@H]1C | 3.02% (inactive)
47 | Cc1noc(C)c1S(=O)(=O)Nc1ccc2c(c1)C(=O)N([C@H](C)CO)C[C@@H](C)[C@@H](CN(C)Cc1ccccc1)OCCCC[C@@H](C)O2 | 0.357% (inactive)
48 | C[C@H]1CN([C@@H](C)CO)C(=O)c2ccccc2-c2ccccc2CO[C@H]1CN(C)S(=O)(=O)c1cccc(C#N)c1 | 82.9% (active)
49 | CCCNC(=O)[C@@H]1[C@@H](CO)[C@@H]2Cn3c(cccc3=O)[C@H]1N2C(=O)Nc1cc(F)ccc1F | 92.3% (active)
50 | CO[C@@H](CN(C)C(=O)Nc1ccc(F)cc1)[C@H](C)CN(Cc1ccccc1Cl)[C@@H](C)CO | 13.4% (inactive)
51 | C[C@H]1CN([C@@H](C)CO)C(=O)c2cccc(NS(=O)(=O)c3cn(C)cn3)c2O[C@@H]1CN(C)CC1CCCCC1 | 82.6% (active)
52 | C[C@@H]1CN([C@@H](C)CO)C(=O)Cc2cc(NC(=O)Nc3ccc4c(c3)OCO4)ccc2O[C@@H]1CN(C)CC1CCCCC1 | 5.47% (inactive)
53 | O=C(Nc1ccc(F)cc1)N1C[C@H]2[C@@H](c3ccccc31)[C@@H](CO)N2Cc1cocn1 | 94.8% (active)
54 | C[C@@H]1CN([C@@H](C)CO)C(=O)Cc2cc(NC(=O)NC3CCCCC3)ccc2O[C@H]1CN(C)C(=O)Nc1ccc(C(F)(F)F)cc1 | 51.4% (inactive)
55 | C[C@H]1CN([C@@H](C)CO)C(=O)Cc2cc(NC(=O)Nc3cccc4ccccc34)ccc2O[C@@H]1CN(C)C | 5.63% (inactive)
56 | C[C@@H]1CCCCO[C@H](CN(C)C(=O)NC2CCCCC2)[C@@H](C)CN([C@H](C)CO)C(=O)c2cc(NS(C)(=O)=O)ccc2O1 | 3.91% (inactive)
57 | C[C@@H](NC(=O)C[C@@H]1CC[C@H](NC(=O)Cc2ccccn2)[C@H](CO)O1)c1ccccc1 | -0.901% (inactive)
58 | C[C@H](CO)N1C[C@H](C)[C@H](CN(C)C(=O)c2ccccc2)OCCCC[C@H](C)Oc2ccc(N(C)C)cc2C1=O | 1.62% (inactive)
59 | C[C@@H]1CN([C@@H](C)CO)S(=O)(=O)c2ccc(-c3ccc(C(=O)N(C)C)cc3)cc2O[C@@H]1CN(C)C(=O)Cc1ccccn1 | 0.616% (inactive)
60 | CO[C@H]1CN(C)C(=O)c2cc(NC(=O)C3CC3)ccc2OC[C@@H](C)N(Cc2cc(F)ccc2F)C[C@H]1C | 0.743% (inactive)
61 | C[C@@H]1CN([C@@H](C)CO)S(=O)(=O)c2ccc(C#Cc3ccc(F)cc3)cc2O[C@H]1CN(C)C(=O)NC1CCCC1 | 81.9% (active)
